Assay results reported in ChEMBL document CHEMBL1126204, “Nucleic acid related compounds. 74. Synthesis and biological activity of 2'(and 3')-deoxy-2'(and 3')-methylenenucleoside analogues that function as mechanism-based inhibitors of S-adenosyl-L-homocysteine hydrolase and/or ribonucleotide reductase” (J Med Chem, 1992).

Legend:
[1] = Concentration required to inhibit the proliferation of human T-lymphocyte CEM/dCK-(dCyd kinase deficient) cells by 50%; assay type: functional
Summary of the method: (§1)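 Wild-type CEM and kinase-deficient sublines (AK⁻, dCK⁻, AK⁻/dCK⁻) grown in RPMI-1640 with 10% inactivated FCS, 2 mM L-glutamine and 0.075% NaHCO₃. Cells were exposed to compound at 0.001–500 µM for 3 days at 37 °C in humidified CO₂. Viable cells counted by Coulter counter; IC₅₀ = 50% reduction in viable cells. Mean of 2–4 independent experiments.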

[2] = system: L1210; experiment: In vitro inhibition of L1210 (murine leukemia) cell proliferation.; assay type: functional, cell-based; settings: Mus musculus
Summary of the method: (§2)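 Murine FM3A or L1210 cells in Eagle's MEM with 10% inactivated FCS, 2 mM L-glutamine and 0.075% NaHCO₃, seeded at 5 × 10⁵ cells/mL with compound (0.001–500 µM). After 2 days at 37 °C in humidified CO₂, viable cells were counted with a Coulter counter. IC₅₀ = 50% fewer viable cells; mean of 2–4 experiments.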

[3] = Concentration required to inhibit the proliferation of human T-lymphocyte CEM/AK-/dCK-(Ado and dCyd kinase deficient) cells by 50%; assay type: functional; summary of the method: as §1
[4] = system: MT4; experiment: In vitro inhibition of MT-4 (Human T-lymphocyte) cell proliferation.; assay type: functional, cell-based
Summary of the method: (§3)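 Human Molt/4F, MT-4, and Raji cells (wild-type, TK⁻ or dCK⁻) in RPMI-1640 with 10% inactivated FCS, 2 mM L-glutamine and 0.075% NaHCO₃, seeded at 7.5 × 10⁵ cells/mL with compound (0.001–500 µM). Incubated 3 days at 37 °C in humidified CO₂; viable cells counted by Coulter counter. IC₅₀ = 50% reduction in viable cells; means of 2–4 independent experiments.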

[5] = In vitro inhibition of Molt/4f (Human T-lymphoblast) cell proliferation.; assay type: functional; summary of the method: as §3
[6] = In vitro inhibition of FM3A (murine carcinoma) cell proliferation.; assay type: functional; settings: Mus musculus; summary of the method: as §2
[7] = system: CEM (Homo sapiens); experiment: Concentration required to inhibit the proliferation of human T-lymphocyte CEM/o cells by 50%
[8] = Concentration required to inhibit the proliferation of human T-lymphocyte CEM/AK-(Ado kinase deficient) cells by 50%; assay type: functional; summary of the method: as §1
[9] = system: CEM (Homo sapiens); experiment: Concentration required to inhibit the proliferation of human T-lymphocyte CEM/o cells by 50%; remark: listed apart in the source
[10] = system: L1210; experiment: Antitumor activity in mice bearing L1210 murine leukemia cell line at a dose of 12.5 mg/kg/day.; assay type: functional, Mus musculus
Summary of the method: (§4)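 DBA/2 mice (20 g) inoculated ip with 10⁶ L1210 leukemia cells; test agent given ip once daily for 5 successive days beginning 1 day after inoculation, dissolved in Eagle's MEM containing 2.5% Tween (250 μL injection). Untreated tumor-bearing controls; read-out mean survival time in days, 7–15 mice per group.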

[11] = Concentration required to inhibit the proliferation of human T-lymphocyte CEM/dCK-(dCyd kinase deficient) cells by 50%
[12] = Concentration required to inhibit the proliferation of human T-lymphocyte CEM/AK-(Ado kinase deficient) cells by 50%
[13] = Concentration required to inhibit the proliferation of human T-lymphocyte CEM cells by 50% in presence exogenous necleoside Ado+dCyd (100 uM).; assay type: functional, cell-based; settings: CCRF-CEM, in the assay text read “1000 uM” for “100 uM”
Summary of the method: (§5)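 CEM human T-lymphocytes in RPMI-1640 with 10% inactivated FCS, 2 mM L-glutamine and 0.075% NaHCO₃. Test compound (0.001–500 µM) was co-added with the stated subtoxic exogenous nucleoside(s). Incubated 3 days at 37 °C in humidified CO₂, then viable cells counted by Coulter counter. IC₅₀ is the level giving 50% fewer viable cells; means of 2–4 independent experiments.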

[14] = Concentration required to inhibit the proliferation of human T-lymphocyte CEM cells by 50% in presence exogenous necleoside Ado (100 uM).; assay type: functional, cell-based; settings: CCRF-CEM, in the assay text read “1000 uM” for “100 uM”; summary of the method: as §5
[15] = system: L1210; experiment: Concentration required to inhibit the proliferation of L1210 murine leukemia cell line by 50% in presence exogenous necleoside dCyd (100 uM).; assay type: functional, cell-based; settings: Mus musculus, in the assay text read “1000 uM” for “100 uM”
Summary of the method: (§6)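 L1210 murine leukemia cells in Eagle's MEM with 10% inactivated fetal calf serum, 2 mM L-glutamine and 0.075% NaHCO₃. 5 × 10⁵ cells/mL were exposed to test compound (0.001–500 µM) together with the stated exogenous nucleoside at subtoxic level. Incubated 2 days at 37 °C in humidified CO₂. Viable cells were counted by Coulter counter. IC₅₀ = 50% reduction in viable cell number; mean of 2–4 independent experiments.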

[16] = Concentration required to inhibit the proliferation of human T-lymphocyte CEM/AK-/dCK-(Ado and dCyd kinase deficient) cells by 50%
[17] = Concentration required to inhibit the proliferation of human T-lymphocyte CEM cells by 50% in presence exogenous necleoside dCyd (100 uM).; assay type: functional, cell-based; settings: CCRF-CEM, in the assay text read “1000 uM” for “100 uM”; summary of the method: as §5
[18] = system: L1210; experiment: Concentration required to inhibit the proliferation of L1210 murine leukemia cell line by 50% in presence exogenous necleoside Guo (50 uM).; assay type: functional, cell-based; settings: Mus musculus; summary of the method: as §6
[19] = system: L1210; experiment: Antitumor activity in mice bearing L1210 murine leukemia cell line at a dose of 50 mg/kg/day.; assay type: functional, Mus musculus; summary of the method: as §4
[20] = system: L1210; experiment: Antitumor activity in mice bearing L1210 murine leukemia cell line at a dose of 100 mg/kg/day.; assay type: functional, Mus musculus; summary of the method: as §4
[21] = system: L1210; experiment: Concentration required to inhibit the proliferation of L1210 murine leukemia cell line by 50% in presence exogenous necleoside Ado (100 uM).; assay type: functional, cell-based; settings: Mus musculus, in the assay text read “1000 uM” for “100 uM”; summary of the method: as §6
[22] = system: L1210; experiment: Concentration required to inhibit the proliferation of L1210 murine leukemia cell line by 50% in presence exogenous necleosides dCyd+Ado (100 uM).; assay type: functional, cell-based; settings: Mus musculus, in the assay text read “1000 uM” for “100 uM”; summary of the method: as §6
[23] = system: L1210; experiment: Antitumor activity in mice bearing L1210 murine leukemia cell line at a dose of 25 mg/kg/day.; assay type: functional, Mus musculus; summary of the method: as §4

Row | Compound | IC50 [2] [µM] | IC50 [4] [µM] | IC50 [5] [µM] | IC50 [6] [µM] | also measured
1 | C=C1[C@@H](O)[C@H](n2cnc3c(O)nc(N)nc32)O[C@@H]1CO | > 200 | > 200 | > 200 | > 200 | IC50 [1]: > 500 µM; IC50 [3]: > 500 µM; IC50 [7]: > 500 µM; IC50 [8]: > 500 µM
2 | C=C1[C@H](n2cnc3c(N(C)C)nc(N)nc32)O[C@H](CO)[C@H]1O | 454 | > 500 | 335 | > 500 | 
3 | C=C1[C@@H](O)[C@H](n2cnc3c(O)ncnc32)O[C@@H]1CO | > 200 | > 200 | > 200 | > 200 | 
4 | C=C1[C@@H](O)[C@H](n2cnc3c(SC)nc(N)nc32)O[C@@H]1CO | > 500 | > 500 | > 500 | > 500 | 
5 | C=C1[C@@H](O)[C@H](n2ccc(=O)[nH]c2=O)O[C@@H]1CO | > 500 | 450 | > 500 | > 500 | 
6 | C=C1[C@@H](O)[C@H](n2cnc3c(N)nc(N)nc32)O[C@@H]1CO | > 200 | > 200 | > 200 | > 200 | IC50 [1]: > 500 µM; IC50 [3]: > 500 µM; IC50 [9]: > 500 µM; IC50 [8]: > 500 µM
7 | C=C1[C@H](n2cnc3c(N)nc(N)nc32)O[C@H](CO)[C@H]1O | 8.2 | > 500 | 22 | 67 | Mean survival time [10]: 9.1 days; IC50 [11]: 196 µM; IC50 [12]: 38 µM; IC50 [13]: 95 µM; IC50 [14]: 21 µM; IC50 [15]: 16 µM; IC50 [16]: 194 µM; IC50 [17]: 133 µM; IC50 [18]: 44 µM; Mean survival time [19]: 3 days; Mean survival time [20]: 2 days; IC50 [9]: 7.7 µM; IC50 [21]: 48 µM; IC50 [22]: 41 µM; Mean survival time [23]: 8.7 days

More lines, in order of falling IC50 [2], values ahead:

Row | IC50 [2] [µM] | Compound | IC50 [4] [µM] | IC50 [5] [µM] | IC50 [6] [µM] | also measured
8 | 65 | C=C1[C@H](n2cnc3c(N)ncnc32)O[C@H](CO)[C@H]1O | 131 | > 500 | 232 | 
9 | 60 | C=C1[C@H](n2cnc3c(O)ncnc32)O[C@H](CO)[C@H]1O | > 200 | > 200 | 113 | 
10 | 20 | C=C1[C@H](n2cnc3c(S)nc(N)nc32)O[C@H](CO)[C@H]1O | 0.48 | 24 | 26 | 
11 | 10 | C=C1[C@H](n2cnc3c(OC)nc(N)nc32)O[C@H](CO)[C@H]1O | 180 | 23 | 41 | 
